Measurements: ChEMBL document CHEMBL1123578, “Stereochemical studies on the cytochrome P-450 catalyzed oxidation of (S)-nicotine to the (S)-nicotine delta 1'(5')-iminium species” (J Med Chem, 1987)

Legend:
Assay type in all cases: functional
Conditions in all cases: Microsome
Homo sapiens [1] = species on record: Homo sapiens; test: Percent Deuterium retention was measured for the corresponding alpha-cyano amine in the human liver microsomes and value from experiment III are reported.
Method in brief: (§1)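 Human liver microsomes from three separate sources (homogenized in 4 mL KCl/g liver), 3 mg protein/mL. E or Z (S)-nicotine-5'-d1 (0.5 mM) was incubated 30 min at 37 °C in 0.2 M K phosphate pH 7.4 with 1.5 mM MgCl2, 1.0 mM NaCN and 1 mg/mL NADPH. The 5'-cyano adducts were ether-extracted and measured by GC-EIMS SIM (m/z 109-111) with isotope and contaminant corrections.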

Homo sapiens [2] = species on record: Homo sapiens; test: Percent Deuterium retention was measured for the corresponding alpha-cyano amine in the human liver microsomes and value from experiment I are reported.; method in brief: as §1
Oryctolagus cuniculus [3] = species on record: Oryctolagus cuniculus; test: Percent Deuterium retention was measured for the corresponding alpha-cyano amine in the Dutch rabbit liver microsomes and value from experiment I are reported.
Method in brief: (§2)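 Liver microsomes from male Dutch rabbits (homogenized in 2 mL KCl/g liver), 3 mg protein/mL. The E or Z (S)-nicotine-5'-d1 (0.5 mM) was incubated in 0.2 M K phosphate pH 7.4 with 1.5 mM MgCl2, 1.0 mM NaCN and 1 mg/mL NADPH for 30 min at 37 °C.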

Oryctolagus cuniculus [4] = species on record: Oryctolagus cuniculus; test: Percent Deuterium retention was measured for the corresponding alpha-cyano amine in the Dutch rabbit liver microsomes and value from experimentI V are reported.; method in brief: as §2
Homo sapiens [5] = species on record: Homo sapiens; test: Percent Deuterium retention was measured for the corresponding alpha-cyano amine in the human liver microsomes and value from experiment II are reported.; method in brief: as §1
Oryctolagus cuniculus [6] = species on record: Oryctolagus cuniculus; test: Percent Deuterium retention was measured for the corresponding alpha-cyano amine in the Dutch rabbit liver microsomes and value from experiment III are reported.; method in brief: as §2
Oryctolagus cuniculus [7] = species on record: Oryctolagus cuniculus; test: Percent Deuterium retention was measured for the corresponding alpha-cyano amine in the Dutch rabbit liver microsomes and value from experiment II are reported.; method in brief: as §2
Oryctolagus cuniculus [8] = species on record: Oryctolagus cuniculus; test: Percent Deuterium retention was measured for the corresponding alpha-cyano amine in the Dutch rabbit liver microsomes and value from experiment VI are reported.; method in brief: as §2
Oryctolagus cuniculus [9] = species on record: Oryctolagus cuniculus; test: Percent Deuterium retention was measured for the corresponding alpha-cyano amine in the Dutch rabbit liver microsomes and value from experiment V are reported.; method in brief: as §2
Homo sapiens [10] = species on record: Homo sapiens; test: Percent Deuterium retention was measured for the corresponding alpha-cyano amine in the human liver microsomes and value from experiment III are reported; method in brief: as §1
Oryctolagus cuniculus [11] = species on record: Oryctolagus cuniculus; test: Percent Deuterium retention was measured for the corresponding alpha-cyano amine in the Dutch rabbit liver microsomes and value from experiment IV are reported.; method in brief: as §2

SMILES	Deuterium retention (Homo sapiens [1]) [%]	Deuterium retention (Homo sapiens [2]) [%]	Deuterium retention (Oryctolagus cuniculus [3]) [%]	Deuterium retention (Oryctolagus cuniculus [4]) [%]	Deuterium retention (Homo sapiens [5]) [%]	Deuterium retention (Oryctolagus cuniculus [6]) [%]	Deuterium retention (Oryctolagus cuniculus [7]) [%]	Deuterium retention (Oryctolagus cuniculus [8]) [%]	Deuterium retention (Oryctolagus cuniculus [9]) [%]	Deuterium retention (Homo sapiens [10]) [%]	Deuterium retention (Oryctolagus cuniculus [11]) [%]
CN1[C@H](C#N)CC[C@H]1c1cccnc1	3	3	34	28	24	30	22	16	27		
CN1[C@@H](C#N)CC[C@H]1c1cccnc1		92	87		84	89	81	88	77	91	79
